Assay results collected from several papers.
Protocols differ between the studies behind these lines.
Target: Rhodopsin kinase GRK7 (GRK7, Homo sapiens, UniProt Q8WTQ7)
Residues used in one study (Q8WTQ7 1-553): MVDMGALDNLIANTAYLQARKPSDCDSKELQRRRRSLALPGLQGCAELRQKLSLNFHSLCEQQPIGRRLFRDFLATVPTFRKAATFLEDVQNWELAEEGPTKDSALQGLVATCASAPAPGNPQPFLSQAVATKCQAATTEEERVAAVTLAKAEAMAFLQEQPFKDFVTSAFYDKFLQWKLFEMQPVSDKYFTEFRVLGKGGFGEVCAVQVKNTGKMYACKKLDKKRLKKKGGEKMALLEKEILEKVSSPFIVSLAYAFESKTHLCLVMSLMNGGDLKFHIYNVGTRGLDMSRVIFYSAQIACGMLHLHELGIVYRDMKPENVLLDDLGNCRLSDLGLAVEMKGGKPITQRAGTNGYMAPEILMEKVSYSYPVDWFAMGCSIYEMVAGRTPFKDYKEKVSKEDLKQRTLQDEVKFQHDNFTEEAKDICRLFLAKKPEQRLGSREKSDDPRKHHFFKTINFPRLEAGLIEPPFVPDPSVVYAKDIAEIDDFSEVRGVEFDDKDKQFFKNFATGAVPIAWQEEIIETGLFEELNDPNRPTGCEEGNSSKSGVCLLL

SMILES	assay	conditions	quantity	value
O=C1Nc2ccc(Cl)cc2C1=Cc1cc(Cl)c(O)c(Cl)c1	cell-free assay	0.5 µM	remaining signal	97.3%
COc1cc2ncnc(Nc3ccc(Oc4ccccc4)cc3C)c2cc1OC	enzyme activity, inhibitor	1 µM	inhibition	-3%
CC(C)(C)c1nc2c(s1)c1nc(N)ncc1c1ccc(NS(=O)(=O)c3c(F)cccc3F)c(F)c12	enzyme activity, inhibitor, radiometric	1 µM	remaining activity	81%
CCCOc1ccc([C@H]2[C@H](C(=O)O)[C@@H](c3ccc4c(c3)OCO4)CN2CC(=O)Nc2c(CC)cccc2CC)cc1	cell-free assay, competition with immobilised ligand	1 µM	remaining binding	100%
Nc1ncnc2occ(-c3ccc(NC(=O)Nc4cc(C(F)(F)F)ccc4F)cc3)c12	cell-free assay, inhibitor	20 µM	remaining signal	77%
O=C(O)[C@@H]1[C@@H](Cn2nnc3ccccc3c2=O)CC[C@H]1C(=O)c1ccc(OCCC2CCOCC2)cc1	cell-free assay, competition with immobilised ligand	1 µM	remaining binding	100%
COc1cc2c(N3CCN(C(=O)Nc4ccc(OC(C)C)cc4)CC3)ncnc2cc1OCCCN1CCCCC1	cell-free assay	0.5 µM	remaining signal	104%
Cc1nc(Cc2cccc(C(F)(F)F)c2)sc1-c1ccc(C(N)=O)nc1	cell-free assay, competition with immobilised ligand	1 µM	remaining binding	100%
O=C(Nc1cnn(-c2csc(C(=O)NC3COC3)c2)c1)Nc1c(F)cccc1Cl	enzyme activity, inhibitor	5 µM	remaining activity	94%
CCN(CC)c1ccc(C2=NNC(=O)CC2C)cc1[N+](=O)[O-] (centres unmarked)	enzyme activity, inhibitor	10 µM	remaining activity	100%
CCCOc1ccc(OC)c(F)c1C(=O)c1ccc(C(=O)N[C@@H]2CNC[C@H]2NC(=O)c2ccc3[nH]ncc3c2)cc1	enzyme activity, inhibitor	10 µM	remaining activity	107%
CCCS(=O)(=O)Nc1ccc(F)c(C(=O)c2c[nH]c3ncc(-c4ccc(Cl)cc4)cc23)c1F	enzyme activity, inhibitor	1 µM	inhibition	< 10%
Cc1c(NC(=O)c2cc(C(N)=O)nc3cc(F)ccc23)c(C(F)(F)F)nn1Cc1ccc(C#N)cc1	cell-free assay, competition with immobilised ligand	1 µM	remaining binding	75%
Cc1sc(C(=O)NC2COC2)cc1-n1cc(NC(=O)Nc2c(F)cccc2Cl)cn1	enzyme activity, inhibitor	10 µM	remaining activity	99.9%
O=C(N1CCS(=O)(=O)CC1)N1C[C@H](c2ccc(OC(F)(F)F)cc2)C[C@H](c2nc(C3CC3)no2)C1	cell-free assay, competition with immobilised ligand	1 µM	remaining binding	100%
C[C@@H]1CCN(c2nccc(-c3cnn4ncccc34)n2)C1	binding	1 µM	remaining binding	82%
Cc1ccc(C(=O)NCc2ccsc2)cc1C#Cc1cn(C(C)C)c2ncnc(N)c12	enzyme activity, inhibitor	1 µM	activity vs control	100%
